Results on 25 molecules are retold here after ChEMBL document CHEMBL1135128, “Structure-Activity studies for a novel series of tricyclic dihydropyrimidines as K(ATP) channel openers (KCOs)” (Bioorg Med Chem Lett, 2002).

Molecules are shown by their SMILES.

One may read the EC50 as the concentration at which the effect is half-maximal.

Assay [1] concerns the target Sulfonylurea receptors; K-ATP channels. As to the kind of experiment: Potassium channel opening activity determined in cultured guinea pig urinary bladder cells. It is filed as functional, cell-based, Cavia porcellus. In a few lines: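 Membrane potential change read as DiBAC dye fluorescence in a 96-well cell-based kinetic FLIPR assay. Fluorescence changes were compared with the response to the KCO P1075, and each compound's maximal response was expressed as % of the P1075 response.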

Assay [2] is described as follows: PEC50 for functional potassium channel opening activity in isolated bladder strips.

As to `OC1=C2C(=Nc3ccnn3C2c2ccc(Br)c(F)c2)CCC1` (configuration not stated), in assay [1], it took 30 nM to reach a half-maximal effect (EC50). This lies in the double-digit nanomolar range. On the same count and under the same terms, the same measure for `N#Cc1cccc(C2C3=C(O)CCCC3=Nc3ccnn32)c1` (configuration not stated): 2860 nM. On the same count and under the same terms, to `O=[N+]([O-])c1cc(C2C3=C(O)CCCC3=Nc3ccnn32)ccc1Cl` (configuration not stated) belongs 310 nM. On the same count and under the same terms, the same measure for `OC1=C2C(=Nc3nnnn3C2c2ccc(F)c(Br)c2)CCC1` (configuration not stated): > 10000 nM; for `O=C1CSCC2Nc3ccnn3C(c3ccc(F)c(Br)c3)C12` (configuration not stated): 40 nM; for `OC1=C2C(=Nc3ncnn3C2c2ccc(F)c(Br)c2)CCC1` (configuration not stated): > 10000 nM. `CC1(C)CC(=O)C2C(C1)Nc1ccnn1C2c1ccc(F)c(Br)c1` (configuration not stated) came in with a 50% effective concentration (EC50) in assay [1] of 9700 nM.

In turn, `OC1=C2C(=Nc3c(Br)cnn3C2c2ccc(F)c(Br)c2)CCC1` (configuration not stated) registered an EC50 in assay [1] of 394 nM. On the same count and under the same terms, the same measure for `CC(C)(C)c1cc2n(n1)C(c1ccc(F)c(Br)c1)C1=C(O)CCCC1=N2` (configuration not stated): 12000 nM; for `OC1=C2C(=Nc3ccnn3C2c2ccc(F)c(C(F)(F)F)c2)CCC1` (configuration not stated): 290 nM. Consider `OC1=C2C(=Nc3ccnn3C2c2ccc(F)c(Br)c2)CCC1` (configuration not stated), for which the EC50 in assay [2] is 339 nM; in assay [1], 30 nM. `OC1=C2C(=Nc3ccnn3C2c2ccc(Cl)c(Cl)c2)CCC1` (configuration not stated) came in with a concentration giving a half-maximal response (EC50) in assay [1] of 130 nM. Still for that read-out and setting: the same measure for `OC1=C2C(=Nc3ccnn3C2c2cccc(Cl)c2)CCC1` (configuration not stated): 1100 nM. `CC1(C)CCC2Nc3ccnn3C(c3ccc(F)c(Br)c3)C2C1=O` (configuration not stated): the concentration giving a half-maximal response (EC50) in assay [2] was 1000 nM; in assay [1] it was 35 nM. In turn, `OC1=C2C(=Nc3ccnn3C2c2ccc(F)c(Cl)c2)CCC1` (configuration not stated) came in with an EC50 in assay [1] of 256 nM.

Regarding `OC1=C2C(=Nc3ccnn3C2c2cccc(OC(F)(F)F)c2)CCC1` (configuration not stated), the EC50 in assay [1] came out at 1700 nM. Still for that read-out and setting: to `OC1=C2C(=Nc3ccnn3C2c2ccc(F)cc2)CCC1` (configuration not stated) belongs 7800 nM; to `OC1=C2C(=Nc3c(-c4ccco4)cnn3C2c2ccc(Cl)c(Cl)c2)CCC1` (configuration not stated), 12000 nM. `N#Cc1cccc(C2C3=C(CCCC3=O)NC3=C2C(=O)CCC3)c1` showed an EC50 in assay [1] of 3800 nM. `OC1=C2C(=Nc3c(-c4cccc(F)c4)cnn3C2c2ccc(Cl)c(Cl)c2)CCC1` (configuration not stated) returned an EC50 in assay [1] of 3200 nM. Still for that read-out and setting: to `O=S1(=O)CCCC2Nc3ccnn3C(c3ccc(F)c(Br)c3)C21` (configuration not stated) belongs 910 nM; to `OC1=C2C(=Nc3n[nH]cc3C2c2ccc(F)c(Br)c2)CCC1` (configuration not stated), > 10000 nM. Still for that read-out and setting: the same measure for `OC1=C2C(=Nc3ccnn3C2c2cccc(Br)c2)CCC1` (configuration not stated): 550 nM. Still for that read-out and setting: to `Cc1cccc(C2C3=C(O)CCCC3=Nc3ccnn32)c1` (configuration not stated) belongs > 10000 nM; to `OC1=C2C(=Nc3ccnn3C2c2ccc(Cl)c(C(F)(F)F)c2)CCC1` (configuration not stated), 187 nM.
